Compounds with a hit are over-represented: about 1.9% of the library has one in this group of screens.
HCV core dimer: blocks dimerization of HCV core protein; inhibition, % at 5 µM; hit rate 0.33% among 300,000; TR-FRET GST/Flag-core106 dimerization, 1536-well;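 active = inhibition above the mean of all tested compounds plus 3 SD, set per screening campaign, cut at about 45% in these data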
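System: GST/Flag-tagged HCV core106 proteins. Incubation: compound-protein-antibody incubation 4 h at 22.5 °C. Technique: HTRF with 340 nm excitation, 617/671 nm emission. Medium: KF-containing HEPES buffer, pH 7.45, DTT, CHAPS, BSA. Read-out: inhibition (%) from 671 over 617 nm ratio. Also added: Eu(K)-anti-GST 90 ng/mL plus XL665-anti-Flag 1 µg/mL.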
GPR7 antag: antagonists of human GPR7 (neuropeptides B/W receptor 1) | P48145 | GPR7-expressing cells, fluorescence antagonist assay | inhibition, % at 4.4 µM | hit rate 1.1% among 290,000; in the data active = inhibition above about 16%, passing the limit was not always enough;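 also: cells stimulated with the agonist NPW; 0% = agonist with vehicle and 100% = vehicle without agonist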
HCV NS3 hel inh: blocks Hepatitis C virus NS3 helicase unwinding. NS3 helicase DNA unwinding, Cy5 molecular beacon fluorescence. inhibition, % at 10.9 µM. hit rate 0.56% among 290,000. AID 1800;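 active = inhibition above the mean of all tested compounds plus 3 SD, set per campaign, cut at about 35% in these data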;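 also: 0% = DMSO wells and 100% = thioflavine S control wells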
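Material: hepatitis C virus NS3 helicase domain fragment enzyme; measured by: Cy5 fluorescence, 0 and 60 min reads; control set: DMSO and thioflavine S; incubation: 60 min unwinding reaction at 25 °C after ATP addition; read-out basis: % inhibition from 60/0 min fluorescence ratio, DMSO 0%, thioflavine S 100%; repeats: singlicate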
pCIP destab: p/CIP protein destabilization | F442A p/CIP-EGFP cells, EGFP fluorescence, 16 h | decrease of EGFP signal, % at 10 µM | hit rate 0.01% among 290,000 | AID 1984;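 active = EGFP signal decrease of at least 30% at 10 µM or well 3 SD below plate mean, unless failing retest; inactive = the rest, including hits failing retest or dose response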
DNA FID counter: fluorescent intercalator displacement, NS3 helicase counter-screen; hit rate 0.17% among 290,000; AID 1845; DNA fluorescent intercalator displacement, fluorescence; inhibition, % at 7.9 µM; in the data active = inhibition above about 37%;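 also: 0% = vehicle and 100% = reference compound; higher means more ethidium bromide displaced from hairpin DNA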
An asterisk follows results filed as active; x = no result shown; ! = repeats disagree.

SMILES | HCV core dimer | GPR7 antag | HCV NS3 hel inh | pCIP destab | DNA FID counter
CCOc1ccc(NCc2cccn2-c2nnc(N3CCC(C(=O)NCCCN4C(C)CCCC4C)CC3)s2)cc1 (configuration not stated) | -9 | 0 | -81 | -4 | 41*
Cc1ccc(-c2cc(-c3ccc(C)o3)nc(N)c2C#N)cc1 | 60* | 4 | 12 | -29 | -13
Cc1ccc(S(=O)(=O)N(CC(=O)N2CCCC2)C2CCCCC2)cc1 | 0 | -18 | 16 | -3 | -28
Cc1cc(C)c2c(=O)[nH]c(SCC(=O)N(C)C)nc2n1 | 0 | -7 | -5 | -5 | 75*
Nc1nc2nc(-c3ccccc3)cc(C(F)(F)F)c2s1 | -2 | -14 | -4 | 2 | -13
O=C(COc1ccc([N+](=O)[O-])cc1)N(Cc1ccccc1)Cc1ccccc1 | 11 | 31* | -7 | -6 | -11
CCCCn1c(=O)[nH]c(=O)c2c1nc(-c1ccc(OCC)cc1)n2CC | 5 | -1 | -9 | 1 | -18
COc1ccc(CCC(=O)Nc2ccc(Cl)c(S(=O)(=O)N3CCCC3)c2)cc1 | 2 | 21* | 11 | 6 | -22
Cc1cc(Cl)ccc1OCCCC(=O)Nc1ccc(S(=O)(=O)Nc2ncccn2)cc1 | 22 | -18 | -6 | -7 | -38
O=C(Nc1ccc2c(c1)CN(Cc1ccc(CO)o1)CC2)c1ccc(C(F)(F)F)cc1 | 58* | 7 | 30 | -2 | -26
CCN1CCN(CCNC(=O)c2ccc(/C=C3\Sc4ccccc4N(Cc4ccccc4F)C3=O)cc2)CC1 | -8 | 3 | -66 | -20 | 15
CCCCCC#CCC#CCC#CCC#CCCCC(=O)O | 54* | -6 | 4 | 0 | -31
Cc1ccccc1NC(=O)c1c(C)[nH]c(=S)c(C#N)c1-c1ccco1 | 16 | 2 | 49* | 2 | 22
c1ccc(-c2nnc(-c3ccccc3)c(-c3c[nH]c4ccccc34)n2)cc1 | 19 | 19 | -2 | 8 | 6
COc1ccc(-c2c(C)c3ccc(O)cc3oc2=O)cc1 | 3 | 10 | 0 | -6 | -11
CCCCN(C(=O)Cn1nnc2ccccc21)C(C(=O)NCCOC)c1ccccc1 (configuration not stated) | -3 | 19* | 5 | 1 | -32
CC(=O)Nc1ccc(S(=O)(=O)N2c3ccccc3C(C)=CC2(C)C)cc1 | -1 | 22* | -4 | -23 | -15
Cc1occc1-c1nnc(-c2cc([N+](=O)[O-])cc([N+](=O)[O-])c2)o1 | 49* | -2 | 6 | -10 | 0
COc1ccc(-c2nc(NCCCN(C)C)c3ccccc3n2)cc1 | 7 | -9 | 28 | 17 | 79*
O=C(c1ccccn1)N1CCCC(N2CCN(Cc3ccc4c(c3)OCO4)CC2)C1 (configuration not stated) | -3 | -4 | -4 | -1 | 0
CCC(c1ccc(O)cc1)C(CC)c1ccc(O)cc1 (configuration not stated) | 2 | x | x | x | x
O=C(Cc1cccs1)Nc1nnc(CCc2ccccc2)s1 | 12 | 14* | 18 | -7 | -15
Cc1cc(C)n(-c2cc(N3CCN(S(=O)(=O)c4ccc(C)c(C)c4)CC3)ccc2[N+](=O)[O-])n1 | 24 | -6 | 2 | 8 | -4
CCCCC(O)(CCCC)C(=O)N/N=C(\C)c1ccc(Cl)cc1 | 0 | 20* | 23 | 6 | -18
O=C(Nc1nc(-c2ccccc2)cs1)C1CCCN(S(=O)(=O)c2cccc([N+](=O)[O-])c2)C1 (configuration not stated) | 46* | -4 | -2 | 7 | 4
SMILES | HCV core dimer | GPR7 antag | HCV NS3 hel inh | pCIP destab | DNA FID counter
Cc1cccc(OCCSc2nc3ncnc(N)c3[nH]2)c1 | -16 | 16* | -5 | 8 | -1
CNc1ccccc1C(=O)OCC(=O)c1ccccc1 | 7 | -6 | -2 | -1 | -8
CCOC(=O)c1ncn2c1[C@@H]1CCNC1C(=O)c1cc(OC)ccc1-2 (some centres not stated) | -11 | x | x | x | x
N#CC1=C(c2ccc(-c3ccccc3)cc2)COC1=O | 52* | -22 | 27 | -1 | -14
O=C(Nc1nc(-c2ccccc2)cs1)C1CCCN(S(=O)(=O)c2ccccc2)C1 (configuration not stated) | 15 | -10 | -19 | -27 | -16
Cc1ccccc1OCC(O)Cn1c2ccccc2c2ccccc21 (configuration not stated) | 1 | -14 | -28 | -3 | -4
Cc1ncoc1C(=O)N1CCc2c([nH]c3ccccc23)C1c1ccccc1F (configuration not stated) | 0 | 17 | -4 | -6 | -19
COc1ccc(C2C(C(=O)c3ccc(C)o3)=C(O)C(=O)N2c2cc(C)on2)cc1OC (configuration not stated) | 5 | 6 | 13 | 3 | -1
CN(CC(=O)Nc1ccc(F)cc1)C(=O)c1cc(-c2ccco2)nc2ccccc12 | 50* | x | x | x | x
Cn1nnnc1SCC(=O)Nc1ccccc1-c1ccccc1 | -4 | 16* | 3 | -13 | -5
CCc1ccc(NC(=O)CS(=O)CC(=O)Nc2ccc(-n3cnnn3)c(C)c2)cc1 (configuration not stated) | 1 | 2 | -19 | -18 | -14
CC(C)c1ccc(/C=N/NC(=O)CCNC(=O)c2ccccc2)cc1 | 9 | -4 | 1 | -4 | -30
O=C(CSc1n[nH]c(-c2ccccc2)n1)c1ccc(O)c(O)c1 | -5 | 21* | -1 | -13 | 10
COc1ccc(-c2[nH]c(-c3ccccc3)nc2SCC(=O)NC2CCCC2)cc1 | -6 | -1 | 1 | -3 | -16
C=CCOC(=O)C1=C(C)N=C2SCCC(=O)N2C1c1ccc(OC(=O)c2ccco2)cc1 (configuration not stated) | 6 | 25* | -2 | -5 | -33
CCCCc1ccc(C2C(C#N)=C(N)SC(N)=C2C#N)s1 | 59* | 6 | 30 | 3 | -2
CSc1ncccc1C(=O)Nc1ccc(F)c(F)c1F | -2 | 15* | -12 | 0 | 3
CCOc1ccccc1CN1CCCC(C(=O)Nc2cccc(-n3cccn3)c2)C1 (configuration not stated) | -7 | 8 | -67 | -11 | 39*
O=C(NCc1cccc(CNC(=O)C(=O)NCc2ccco2)c1)C(=O)NCc1ccco1 | 47* | -1 | -8 | -9 | -9
CCn1c2ccccc2c2cc(CNCCCN3CCOCC3)ccc21 | -10 | -7 | -53 | -10 | 47*

High-throughput results deposited in PubChem BioAssay by several laboratories.
